# According to ChEMBL document CHEMBL3792275 (Bioorg Med Chem Lett, 2016):
# Calls of active or inactive are those of the source. The rule behind the calls is not given here.
# Experiments:
# [1] = target: Matrix metalloproteinase-9 (Homo sapiens, UniProt P14780); assay: Inhibition of human recombinant MMP9 using Mca-Pro-Leu-Gly-Leu-Dpa-Ala-Arg-NH2 as substrate preincubated for 60 mins followed by substrate addition by fluorimetric analysis
# [2] = target: 72 kDa type IV collagenase (Homo sapiens, UniProt P08253); assay: Inhibition of human recombinant MMP2 using Mca-Pro-Leu-Gly-Leu-Dpa-Ala-Arg-NH2 as substrate preincubated for 60 mins followed by substrate addition by fluorimetric analysis
# Sequence of 72 kDa type IV collagenase (P08253 whole entry): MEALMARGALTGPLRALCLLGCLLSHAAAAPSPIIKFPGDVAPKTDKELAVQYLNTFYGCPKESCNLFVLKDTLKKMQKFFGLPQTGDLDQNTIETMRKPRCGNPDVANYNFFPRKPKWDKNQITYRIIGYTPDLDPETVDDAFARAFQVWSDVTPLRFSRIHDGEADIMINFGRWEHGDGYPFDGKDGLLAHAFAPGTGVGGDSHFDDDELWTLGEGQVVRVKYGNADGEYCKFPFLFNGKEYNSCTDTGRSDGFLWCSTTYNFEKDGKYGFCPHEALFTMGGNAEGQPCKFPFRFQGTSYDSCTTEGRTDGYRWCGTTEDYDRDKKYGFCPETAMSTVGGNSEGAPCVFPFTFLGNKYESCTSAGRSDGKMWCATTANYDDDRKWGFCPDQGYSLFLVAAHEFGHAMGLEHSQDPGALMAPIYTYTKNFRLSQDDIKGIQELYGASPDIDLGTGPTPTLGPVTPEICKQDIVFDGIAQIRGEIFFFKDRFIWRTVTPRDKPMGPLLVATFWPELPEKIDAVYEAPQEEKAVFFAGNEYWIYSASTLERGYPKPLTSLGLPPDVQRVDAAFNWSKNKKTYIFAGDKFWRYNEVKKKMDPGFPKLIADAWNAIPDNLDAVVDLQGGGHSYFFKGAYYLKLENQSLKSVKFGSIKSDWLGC
# [3] = target: MMP-2/MMP-9 (Homo sapiens) (UniProt P08253+P14780); assay: Selectivity ratio of IC50 for human recombinant MMP9 to IC50 for human recombinant MMP2
# In short: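 IC50 values against MMP-2 and MMP-9 were each measured by a fluorimetric enzyme assay, with a reference inhibitor run alongside as positive control. The selectivity ratio is the MMP-9 IC50 divided by the MMP-2 IC50.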
# [4] = Terminal half life in Sprague-Dawley rat at 10 mg/kg, iv by LC-MS/MS method; assay type: ADME, organism-based; settings: in vivo, read-out: beta t1/2 (converted)
# In short: (§1)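 Sprague-Dawley rats were dosed at 10 mg/kg, either intravenously or orally. AUC0-24h, AUC0-∞, Vz, t1/2z and CLz were derived for each route.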
# [5] = Lipid-water partition coefficient, logP of compound; assay type: physicochemical
# [6] = Oral bioavailability in Sprague-Dawley rat at 10 mg/kg by LC-MS/MS method; assay type: ADME, organism-based; settings: in vivo
# [7] = Apparent volume of distribution in Sprague-Dawley rat at 10 mg/kg, iv after 15 mins to 24 hrs by LC-MS/MS method; assay type: ADME, organism-based; settings: in vivo, read-out: Vz (converted); in short: as §1
# [8] = AUC (0 to infinity) in Sprague-Dawley rat at 10 mg/kg, iv after 15 mins to 24 hrs by LC-MS/MS method; assay type: ADME, organism-based; design: dose 10 mg/kg, time infinity, route intravenous; settings: in vivo
# [9] = AUC (0 to 24 hrs) in Sprague-Dawley rat at 10 mg/kg, iv by LC-MS/MS method; assay type: ADME, organism-based; design: time < 24 hr, dose 10 mg/kg, route intravenous; settings: in vivo
# [10] = Apparent clearance in Sprague-Dawley rat at 10 mg/kg, iv after 15 mins to 24 hrs by LC-MS/MS method; assay type: ADME, organism-based; settings: in vivo, read-out: CL(app) (converted); in short: as §1
# [11] = Apparent clearance in Sprague-Dawley rat at 10 mg/kg, po after 15 mins to 24 hrs by LC-MS/MS method; assay type: ADME, organism-based; settings: in vivo, read-out: CL(app) (converted); in short: as §1
# Rattus norvegicus = assay: Apparent volume of distribution in Sprague-Dawley rat at 10 mg/kg, po after 15 mins to 24 hrs by LC-MS/MS method; assay type: ADME, organism-based; settings: in vivo; in short: as §1
# HEY [12] = assay: Antiinvasive activity in human HEY cells assessed as reduction in number of cells invading matrigel membrane after 24 hrs by crystal violet staining-based Transwell assay; assay type: functional, cell-based
# In short: (§2)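 Human ovarian cancer HEY cells were tested in a matrigel-based Transwell invasion assay, with cells invading the matrigel membrane and migrating from the upper to the lower chamber. Treatment was at 12.5, 25 and 50 µM for 24 h, with a DMSO control. Cells per view were counted after crystal violet staining. Treated groups were compared with control by t test.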
# HEY [13] = assay: Antimigratory activity in human HEY cells at 50 uM after 24 hrs by crystal violet staining-based Transwell assay; assay type: functional; in short: as §2
# HEY [14] = assay: Antimigratory activity in human HEY cells after 24 hrs by crystal violet staining-based Transwell assay; assay type: functional, cell-based; in short: as §2
# [15] = Terminal half life in Sprague-Dawley rat at 10 mg/kg, po by LC-MS/MS method; assay type: ADME, organism-based; settings: in vivo, read-out: beta t1/2 (converted); in short: as §1
# HEY [16] = assay: Cytotoxicity against human HEY cells at 6.25 to 100 uM after 48 hrs by MTT assay relative to control; assay type: cell-based
# In short: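 HEY cell viability was measured by MTT assay after exposure to 6.25–100 µM, with DMSO as control. Medium was checked by microscope for solid particles.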
# [17] = AUC (0 to infinity) in Sprague-Dawley rat at 10 mg/kg, po after 15 mins to 24 hrs by LC-MS/MS method; assay type: ADME, organism-based; design: dose 10 mg/kg, route oral, time infinity; settings: in vivo
# [18] = AUC (0 to 24 hrs) in Sprague-Dawley rat at 10 mg/kg, po by LC-MS/MS method; assay type: ADME, organism-based; design: dose 10 mg/kg, time < 24 hr, route oral; settings: in vivo
# HEY [19] = assay: Antiinvasive activity in human HEY cells assessed as reduction in number of cells invading matrigel membrane at 50 uM after 24 hrs by crystal violet staining-based Transwell assay; assay type: functional; design: scale not given: the % may be the effect or the level left; in short: as §2
# Sequence of Matrix metalloproteinase-9 (P14780 whole entry): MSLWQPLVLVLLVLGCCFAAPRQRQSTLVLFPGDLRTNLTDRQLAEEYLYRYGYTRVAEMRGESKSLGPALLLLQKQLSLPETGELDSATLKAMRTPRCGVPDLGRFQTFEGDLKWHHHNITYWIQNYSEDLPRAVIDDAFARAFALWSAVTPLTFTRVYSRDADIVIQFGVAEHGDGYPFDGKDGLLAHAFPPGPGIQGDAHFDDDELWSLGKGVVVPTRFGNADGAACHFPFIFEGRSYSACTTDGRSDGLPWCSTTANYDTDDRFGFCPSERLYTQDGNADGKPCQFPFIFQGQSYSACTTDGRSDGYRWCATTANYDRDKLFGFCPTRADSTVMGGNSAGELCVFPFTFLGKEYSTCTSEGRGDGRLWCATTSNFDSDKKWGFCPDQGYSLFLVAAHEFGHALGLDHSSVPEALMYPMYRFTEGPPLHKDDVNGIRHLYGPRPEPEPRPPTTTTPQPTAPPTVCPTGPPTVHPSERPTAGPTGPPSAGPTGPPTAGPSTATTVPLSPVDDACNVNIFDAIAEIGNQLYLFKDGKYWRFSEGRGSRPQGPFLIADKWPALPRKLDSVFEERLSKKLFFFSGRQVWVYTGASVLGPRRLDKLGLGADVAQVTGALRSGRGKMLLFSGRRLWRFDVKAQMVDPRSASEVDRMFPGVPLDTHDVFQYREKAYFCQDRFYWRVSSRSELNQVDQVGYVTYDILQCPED
Structure (SMILES),IC50 [1] [nM],IC50 [2] [nM],Ratio IC50 [3],also measured
CNC(=O)[C@H](Cc1c[nH]c2ccccc12)NC(=O)[C@@H](CC(=O)Nc1ccc(C(F)(F)F)cc1N)CC(C)C,> 10000,> 10000,inactive,
CNC(=O)[C@H](Cc1c[nH]c2ccccc12)NC(=O)[C@@H](CC(=O)Nc1ccc(Br)cc1N)CC(C)C,27.3,21.8,1.25,
CNC(=O)[C@H](Cc1c[nH]c2ccccc12)NC(=O)[C@@H](CC(=O)NO)CC(C)C [ILOMASTAT],,,,half-life [4]: 0.25 h; logP [5]: 1.04; bioavailability [6]: 0%; Vd [7]: 1.43 L/kg; AUC(0-inf) [8]: 2510 ng·h/mL; AUC(0-t) at 24 h [9]: 2510 ng·h/mL; clearance [10]: 66.5 mL/min/kg
CNC(=O)[C@H](Cc1c[nH]c2ccccc12)NC(=O)[C@@H](CC(=O)Nc1ccc(C(=O)c2ccccc2)cc1N)CC(C)C,> 10000,> 10000,inactive,
CNC(=O)[C@H](Cc1c[nH]c2ccccc12)NC(=O)[C@@H](CC(=O)Nc1ccc(F)cc1N)CC(C)C,7.75,2.2,3.52,
CNC(=O)[C@H](Cc1c[nH]c2ccccc12)NC(=O)[C@@H](CC(=O)Nc1ccccc1NC(C)=O)CC(C)C,155,> 10000,inactive,

# Second part, led by results:
IC50 [1] [nM],IC50 [2] [nM],Ratio IC50 [3],Structure (SMILES),also measured
13.5,2.05,6.59,CNC(=O)[C@H](Cc1c[nH]c2ccccc12)NC(=O)[C@@H](CC(=O)Nc1cccc(N)c1)CC(C)C,
1580,0.19,8310,CNC(=O)[C@H](Cc1c[nH]c2ccccc12)NC(=O)[C@@H](CC(=O)Nc1ccccc1N)CC(C)C,CL/F [11]: 1190 mL/min/kg; Vz (Rattus norvegicus): 579.41 L/kg; Activity (HEY [12]): Dose-dependent effect; Activity (HEY [13]): 84.6%; half-life [4]: 7.88 h; logP [5]: 1.91; Activity (HEY [14]): Dose-dependent effect; half-life [15]: 5.64 h; bioavailability [6]: 4%; Activity (HEY [16]): Non-toxic; AUC(0-inf) [17]: 140 ng·h/mL; AUC(0-t) at 24 h [18]: 36.2 ng·h/mL; Vd [7]: 35.8 L/kg; AUC(0-inf) [8]: 3210 ng·h/mL; AUC(0-t) at 24 h [9]: 3070 ng·h/mL; Activity (HEY [19]): 84.6%; clearance [10]: 52.2 mL/min/kg
7300,> 10000,inactive,CNC(=O)[C@H](Cc1c[nH]c2ccccc12)NC(=O)[C@@H](CC(=O)Nc1ccc(C)cc1N)CC(C)C,
